Data taken from ChEMBL document CHEMBL3046951, “Volatile constituents from the leaves of Callicarpa japonica Thunb. and their antibacterial activities” (2004).

Tests used:
Escherichia coli [1] = assay: Antimicrobial activity against Escherichia coli O157:H7 ATCC 43894 assessed as growth inhibition rate at 3.64 mg/l after 72 hr by spectrophotometry; assay type: functional; conditions: O157:H7 ATCC 43894, 72 h, read-out: GI
Listeria monocytogenes [2] = assay: Antimicrobial activity against Listeria monocytogenes ATCC 19111 assessed as growth inhibition rate at 3.64 mg/l after 72 hr by spectrophotometry; assay type: functional; conditions: ATCC 19111, 72 h, read-out: GI
In short: (§1)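 L. monocytogenes was grown at 30 °C in tryptic soy broth, subcultured for 18 h, and exposed to pure volatile compounds (>95% purity). Growth was followed by Bioscreen C optical density every 24 h for 72 h against a 10% Tween 80 control.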

Bacillus cereus [3] = assay: Antimicrobial activity against Bacillus cereus ATCC 11778 assessed as growth inhibition rate at 3.64 mg/l after 72 hr by spectrophotometry; assay type: functional; conditions: ATCC 11778, 72 h, read-out: GI
In short: (§2)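 Pure volatile compounds (purity >95%; one at 90%) were tested against B. cereus ATCC 11778. The strain was grown at 30 °C in nutrient broth for 24 h, then subcultured for 18 h. Optical density was read in a Bioscreen C every 24 h for 72 h, with 10% Tween 80 as the control.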

Vibrio parahaemolyticus [4] = assay: Antimicrobial activity against Vibrio parahaemolyticus ATCC 33844 assessed as growth inhibition rate at 3.64 mg/l after 72 hr by spectrophotometry; assay type: functional; conditions: ATCC 33844, 72 h, read-out: GI
Salmonella typhimurium [5] = assay: Antimicrobial activity against Salmonella enterica subsp. enterica serovar Typhimurium ATCC 14028 assessed as growth inhibition rate at 3.64 mg/l after 72 hr by spectrophotometry; assay type: functional; conditions: ATCC 14028, 72 h, read-out: GI
In short: (§3)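 Salmonella Typhimurium ATCC 14028 grown in nutrient broth at 30 °C, precultured 24 h, then subcultured 1:100 for 18 h before testing. Single volatile compounds (>95% pure) were added. OD was read every 24 h over 72 h in a Bioscreen C, with 10% Tween 80 as the comparison control.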

Staphylococcus aureus [6] = assay: Antimicrobial activity against Staphylococcus aureus ATCC 25923 assessed as growth inhibition rate at 3.64 mg/l after 72 hr by spectrophotometry; assay type: functional; conditions: ATCC 25923, 72 h, read-out: GI
Salmonella typhimurium [7] = assay: microbe, parasite or virus in culture; conditions: Salmonella enterica, ATCC 14028, 72 h, read-out: GI
Bacillus cereus [8] = assay: microbe, parasite or virus in culture; conditions: ATCC 11778, 72 h, read-out: GI
Staphylococcus aureus [9] = assay: microbe, parasite or virus in culture; conditions: ATCC 25923, 72 h, read-out: GI
Vibrio parahaemolyticus [10] = assay: microbe, parasite or virus in culture; conditions: ATCC 33844, 72 h, read-out: GI
Escherichia coli [11] = assay: microbe, parasite or virus in culture; conditions: O157:H7 ATCC 43894, 72 h, read-out: GI
Listeria monocytogenes [12] = assay: microbe, parasite or virus in culture; conditions: ATCC 19111, 72 h, read-out: GI
Escherichia coli [13] = assay: Antimicrobial activity against Escherichia coli O157:H7 ATCC 43894 assessed as growth inhibition rate at 1.44 mg/l after 72 hr by spectrophotometry; assay type: functional; conditions: O157:H7 ATCC 43894, 72 h, read-out: GI
Staphylococcus aureus [14] = assay: Antimicrobial activity against Staphylococcus aureus ATCC 25923 assessed as growth inhibition rate at 1.44 mg/l after 72 hr by spectrophotometry; assay type: functional; conditions: ATCC 25923, 72 h, read-out: GI
Vibrio parahaemolyticus [15] = assay: Antimicrobial activity against Vibrio parahaemolyticus ATCC 33844 assessed as growth inhibition rate at 1.44 mg/l after 72 hr by spectrophotometry; assay type: functional; conditions: ATCC 33844, 72 h, read-out: GI
Bacillus cereus [16] = assay: Antimicrobial activity against Bacillus cereus ATCC 11778 assessed as growth inhibition rate at 1.44 mg/l after 72 hr by spectrophotometry; assay type: functional; conditions: ATCC 11778, 72 h, read-out: GI; in short: as §2
Salmonella typhimurium [17] = assay: Antimicrobial activity against Salmonella enterica subsp. enterica serovar Typhimurium ATCC 14028 assessed as growth inhibition rate at 1.44 mg/l after 72 hr by spectrophotometry; assay type: functional; conditions: ATCC 14028, 72 h, read-out: GI; in short: as §3
Listeria monocytogenes [18] = assay: Antimicrobial activity against Listeria monocytogenes ATCC 19111 assessed as growth inhibition rate at 1.44 mg/l after 72 hr by spectrophotometry; assay type: functional; conditions: ATCC 19111, 72 h, read-out: GI; in short: as §1

CCc1ccco1
inhibition of growth at 3.64 µg/mL (Escherichia coli [1]): 0%
inhibition of growth at 3.64 µg/mL (Listeria monocytogenes [2]): 0%
inhibition of growth at 3.64 µg/mL (Bacillus cereus [3]): 0%
inhibition of growth at 3.64 µg/mL (Vibrio parahaemolyticus [4]): 2.3%
inhibition of growth at 3.64 µg/mL (Salmonella typhimurium [5]): 1.6%
inhibition of growth at 3.64 µg/mL (Staphylococcus aureus [6]): 4.3%

CCO [ALCOHOL]
inhibition of growth at 104.72 µg/mL (Salmonella typhimurium [7]): 3.4%
inhibition of growth at 104.72 µg/mL (Bacillus cereus [8]): 0%
inhibition of growth at 104.72 µg/mL (Staphylococcus aureus [9]): 3.2%
inhibition of growth at 104.72 µg/mL (Vibrio parahaemolyticus [10]): 3.9%
inhibition of growth at 104.72 µg/mL (Escherichia coli [11]): 2%
inhibition of growth at 104.72 µg/mL (Listeria monocytogenes [12]): 0%

CCOC(C)=O [ETHYL ACETATE]
inhibition of growth at 1.44 µg/mL (Escherichia coli [13]): 0%
inhibition of growth at 1.44 µg/mL (Staphylococcus aureus [14]): 6.6%
inhibition of growth at 1.44 µg/mL (Vibrio parahaemolyticus [15]): 4.5%
inhibition of growth at 1.44 µg/mL (Bacillus cereus [16]): 0%
inhibition of growth at 1.44 µg/mL (Salmonella typhimurium [17]): 9.3%
inhibition of growth at 1.44 µg/mL (Listeria monocytogenes [18]): 0%
